Columns and labels:
[1] = test system: melanocytes; conditions: 1 mM for 48 h; cited from earlier work
[2] = test system: B16F10 cells; test: Anti-melanogenesis activity on B16F10 murine melanomas; format: cell-based; conditions: 20 μg/ml, 72 h
How it was run: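 B16F10 murine melanoma cells (ATCC; DMEM with 10 % FBS) are seeded in 6-well plates and held 24 h in a CO₂ incubator, then exposed to test compound for 72 h. Cells are washed with 1xPBS, dissolved in 10 % NaOH at 60 °C for 1 h, and melanin is read at 450 nm. % anti-melanogenesis = 100 − (Mt/Mc × 100) versus untreated control. Triplicate, three independent experiments; mean ± SD.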

[3] = test system: human melanocytes; conditions: doses between 1.25 and 10 μM; cited from earlier work
[4] = test system: tyrosinase; conditions: treating hyperpigmentation disorders; cited from earlier work
[5] = test system: cultured human melanoma cells; conditions: cited from earlier work

O=C1O[C@H]([C@@H](O)CO)C([O-])=C1OP(=O)([O-])[O-].O=C1O[C@H]([C@@H](O)CO)C([O-])=C1OP(=O)([O-])[O-].[Mg+2].[Mg+2].[Mg+2] [MAP, Magnesium ascorbyl phosphate]
cytotoxic or cell growth inhibiting effects [1]: no noticeable cytotoxic or cell growth inhibiting effects

O=c1cc(CO)occ1O [kojic acid]
% Anti-melanogenesis [2]: 44.54 ± 2.47%

COc1cc(/C=C/C(=O)CC(=O)/C=C/c2ccc(O)c(OC)c2)ccc1O [CC, Curcumin]
melanocyte viability [3]: without affecting melanocyte viability

OC[C@H]1O[C@@H](Oc2ccc(O)cc2)[C@H](O)[C@@H](O)[C@@H]1O [arbutin]
pigmentation reduction [4]: 43.5%

OC[C@H]1O[C@H](Oc2ccc(O)cc2)[C@H](O)[C@@H](O)[C@@H]1O [AA, Alpha arbutin]
melanin content and tyrosinase activity ([5]; 0.25–0.5 mM): decreased melanin content and tyrosinase activity in a dose-dependent manner | cell proliferation ([5]; 0.25–1 mM): no effect on cell proliferation

CC(=O)Cc1cc(=O)c2c(C)cc(O)c([C@@H]3O[C@H](CO)[C@@H](O)[C@H](O)[C@H]3O)c2o1 [aloesin]
pigmentation reduction [4]: 34%

Source: publication PMC11315199 (Heliyon, 2024)
